Reference: the EternaBench riboswitch data

Tested on: MS2 coat protein
Assay: apparent Kd, MS2 coat protein; higher = weaker binding; RNA-MaP array; FMN 200 µM where present
In short: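 Apparent Kd: the median of filtered binding-curve fits from single clusters. Designs were transcribed on Illumina sequencing-chip clusters by stalled E. coli RNA polymerase and titrated with SNAP-549-labelled MS2 coat protein from 0.7 or 1.5 nM, doubling to 3 µM, in 100 mM Tris-HCl pH 7.5, 80 mM KCl, 4 mM MgCl2, BSA, DTT, yeast tRNA and Tween-20. Each series ran without and then with constant ligand, and green signal was normalised to red-channel RNA signal and control-cluster median Fmax.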

[1] = designed as: ON switch for flavin mononucleotide, no ligand
[2] = ligand present: flavin mononucleotide, designed as: ON switch for flavin mononucleotide
[3] = designed as: OFF switch for flavin mononucleotide, no ligand
[4] = ligand present: flavin mononucleotide, designed as: OFF switch for flavin mononucleotide

Sequence | apparent Kd [1] | apparent Kd [2] | apparent Kd [3] | apparent Kd [4]
GUAGCAUACAGAGGAUAUUCAAAACCGGAAACGGACAUGAGGAUCACCCAUGUGGCGAAAGCCUGGGAGAAGGCUGAAUGCUAC | 28.6 nM | 14.2 nM | – | –
UAUAUAUAGUAAGGAUAUGUAUAUAUUUUGUAAACAGAAGGUACUGACAUGAGGAUCACCCAUGUUUUAGUGUGGGCAUGUAGA | – | – | 80.8 nM | 130 nM
UUUUUGUGAGGAUAUCAGUAGUAGAACAAUAGUACUACUACUGAGAAGGCACAUGAGGAUCACCCAUGUUUCUC | – | – | 50.2 nM | 294 nM
GUUUUUCCUCAUGUACAUGAGGAACAUGAGGAUCACCCAUGUAGAAGGAAUUUUUUUAAGUUUAGUUAGGAUAUACAUAUAUUU | – | – | 72.9 nM | 64.5 nM
GUUAAACAUGAGGAUCACCCAUGUAAGGAUAUGCUGCGGUCGCGAUGACGUGACUGCAGCAGAAGGUACAAAUG | – | – | 86.8 nM | 96.5 nM
CGUGCGUAUGUGAGGAUAUGCUGGUCCUUGGAUCGGCAGAAGGCACAUGAGGAUCACCCAUGUGGUGUCGUACA | – | – | 312 nM | 43.2 nM
GCCAUCGGGUGAGGAUAUAAAAUUAUGAUUAAAUUAGAAGGCAUCUCAUAAGACAUGAGGAUCACCCAUGUAGUUAAGAUGGCA | 90.6 nM | 31.9 nM | – | –
CUAAGGGAUUGCUCGAAGACAUGAGGAUCACCCAUGUAGGCGAGAAGGGCGGCGACUUUAGCGCUGCAGGAUAUCGACUGCAGU | – | – | 9 nM | 10.1 nM
GAGGACUGAAUAAAUAACUCAAAUACAUGAGGAUCACCCAUGUAGGAUAUCGUCAGGAAUACUGACGAGAAGGACAUACAGUCC | – | – | 13.4 nM | 19.2 nM
GACGGAUGUAUAGGAUAUGCUGAGGAUAACUCAGCAGAAGGAUACAUGAGGAUCACCCAUGUAAUAAUAAUAAUAAUAACCGUC | – | – | 13.3 nM | 24.1 nM
GGAUAGGACAGAGGAUAUACGUGCUAGAGAUACUCGCAAAAUUUCCUCACAUGAGGAUCACCCAUGUAGAAGGCUGUCCUAUCG | – | – | 93 nM | 436 nM
UGUAUGGACAGAGGAUAUACGGCUAGGAGAUACUAGCCACUAUUCCUCACAUGAGGAUCACCCAUGUAGAAGGCUGUCCAUACU | – | – | 17.2 nM | 120 nM
UGAUCGAAAGAUCAUAGAUUCUGCUAGGAUAUGCAGAAGUUGCGAUUUACAUGAGGAUCACCCAUGUAGAAGGAGUAGAGUCUA | – | – | 7.16 nM | 7.16 nM
UUUAGUUGCGGGCAGGAUAUGUGUUAAAAUACAUGAGGAUCACCCAUGUGCGGGUAUAACACCCGACAGAAGGGCCAAUCGCGAC | 73.6 nM | 24.4 nM | – | –
AAUUAAUUAAUACAUGAGGAUCACCCAUGUAAUUAUUAGAUCUAGGAUAUCAGCUCGUUUAGAGCUGAGAAGGAGAUCACAUGU | 19.2 nM | 14.6 nM | – | –
UCAUUUCAGUUAGGAUAUUAAAACAUGACGAUACAUGAGGAUCACCCAUGUUAAGAAGGAACUAAUACAUAUAAUGCAAUGUUC | – | – | 15.9 nM | 13.2 nM
GUACGUGGACAGAAGGUGACAUGAGGAUCACCCAUGUUAGUUCGGGUACGAGCGAUCCGCGUGAUUGAGGAUAUGUCUGCGGGC | – | – | 69.1 nM | 175 nM
AAUCAGUCAGGAUAUCGUUAAUUUAAUUGUUUGUUUUAGUUCGAGAAGGGACAUGAGGAUCACCCAUGUACUUA | – | – | 24.8 nM | 26.8 nM
CGGCGCUGUCGAGAGGAUAUGCGGUGAUGGACAUGAGGAUCACCCAUGUUAGCGAUAGCAUCACGGUAGAAGGCUCUACGGCCUG | 112 nM | 15.6 nM | – | –
GAUAUGUUAGGAUAUCAAACCUUGUUGAAUCAACGAGCCAGUGAGAAGGAACAUGAGGAUCACCCAUGUGUCCG | – | – | 16.2 nM | 16.3 nM
AUCCGACAUGUAGGAUAUGCGUGGCGAAGCUAUGCAGAAGGACAUGAGGAUCACCCAUGUUUUACCGUCUGCGUACAGACGGUG | – | – | 286 nM | 240 nM
UUAAAUCAUGUAGGAUAUGCAUGGCGAAGCUACGCAGAAGGACAUGAGGAUCACCCAUGUUAUAGCGUCUGGAAACAGAUGCAA | – | – | 101 nM | 177 nM
UUACCCUCAGUAAGGAUAUCUUUAUCUGCUGAUAUAGAGAAGGUACAUGAGGAUCACCCAUGUGCGAUUGGGCU | – | – | 116 nM | 282 nM
CAGCGAUAGCUGAAUGGUACAUGGGAGGAUAUGGGAAGAUACAUGAGGAUCACCCAUGUUAAAUACUAGAAGGCCCAUGUACCU | 14.9 nM | 5.45 nM | – | –
UACUUGUCAGGAUAUCUUACAUUAACAUCGUAGUUACAAUUGGAGAAGGGACAUGAGGAUCACCCAUGUUUGGC | – | – | 25.8 nM | 34.5 nM
UGUAUUAACGGAGGAUAUCGAUAUCAAACAUGAGGAUCACCCAUGUUGAGGAUCACCCAUGUCCAUGAGAAGGCCGGCGUACUC | 41.8 nM | 32.9 nM | – | –
AUCAGCACGUGAGGAUAUGCGUCACUGCGAAAGCAGUGCGGUAAGAUCACAUGAGGAUCACCCAUGUAGAAGGCACGAGCUGAU | – | – | 20.8 nM | 54 nM
GCCAUCGUAUGAGGAUAUGGCACCGAAACGGUGCCAGAAGGCAUGUCAAUAGACAUGAGGAUCACCCAUGUAUUAUCGAUGGCA | 367 nM | 37.1 nM | – | –

Sequence | apparent Kd [1] | apparent Kd [2] | apparent Kd [3] | apparent Kd [4]
UCAUGAAGGGCAGGAUAUGGACAUGAGGAUCACCCAUGUACAUGGGAUUAUAUACUGAAUUUAUACUAGAAGGGUUACAUAAAU | – | – | 31 nM | 18.1 nM
AGCUACGUUUCGUAGCAGUGUCAUCGAGAAGGCCCUGACAUGAGGAUCACCCAUGUUGUUACAUGGGAGGAUAUCGAUGAUACU | 13.4 nM | 5.59 nM | – | –
AGCAUGUGAGGAUAUGCAGUUGACCGGUACGCCCAGUCAGGGCAGAAGGCACAUGAGGAUCACCCAUGUGAUAG | – | – | 44.7 nM | 122 nM
GGUACUCAAAGAGUACCAAUUCGAACAUGAGGAUCACCCAUGUAGGAUAUGCUACUCAAAGAGUAGCAGAAGGACAUGUGCCUA | – | – | 15.6 nM | 73.6 nM
GGGUGACAUGAGGAUCACCCAUGUCAGGAUAUGGGUUUGGGCCCGAAAGGGCCCGGGCCCAGAAGGGACUGCCC | – | – | 50.9 nM | 96.4 nM
AGUACUCCAGAAGGAUAUGCAUCGGUGGAUGUCCUUAGGCGGACGGUCACAUGAGGAUCACCCAUGUAGAAGGUCUGGGAGCCG | – | – | 39.8 nM | 238 nM
UUUACCAGAGGAUAUGCGAAUAAAUAAAACUUUUUUUUUUAACAUGAGGAUCACCCAUGUAGAAGGCUGCUUUU | – | – | 25.4 nM | 23.6 nM
UAUAUACAUGAGGAUCACCCAUGUCAGGAUAUUAGAUAUAUAUAUACAUAUAAUUAUUUAAGAAGGGACACUAA | – | – | 43.8 nM | 46 nM
ACAUUAGUACCACAUGUAUUACAUGAGGAUCACCCAUGUAACUAGGAUAUGUAUUAGAAUUUACAACAGAAGGAGUUAAUAUGU | – | – | 9.8 nM | 11.9 nM
CCUAGUUGGUAAGGAUAUCCUACACUAUUCUGACCCGUGCAGGCUACAUGAGGAUCACCCAUGUGGGAGAAGGUGCGUCAACGU | – | – | 12.6 nM | 11.8 nM
AAUUCGUCAGGAUAUGCAUGUAGUUGCUACAUUUCGCCGUUGCAGAAGGGACAUGAGGAUCACCCAUGUAAGUC | – | – | 33.1 nM | 34.2 nM
CAUCUAUUUAGAGGAUAUGGUGACGAAAAGCUACCAGAAGGCUAAGUACAUGAGGAUCACCCAUGUGCGUGGGCGCUUAGGGUC | – | – | 9.93 nM | 47.8 nM
CGCCUGUGAGGAUAUUAGUAGUAGUCAGAAUAGACUAUUACUGAGAAGGUACAUGAGGAUCACCCAUGUUGGCG | – | – | 20.9 nM | 19.1 nM
CUCUUGUCAGGAUAUUAUGGACGAAGGCAGGGCCGCGUCAGUGAGAAGGGACAUGAGGAUCACCCAUGUAAAAU | – | – | 97.8 nM | 74.6 nM
UUGCGGUCAGGAUAUGCAUGGCGGGACUUGCGUCGUGGCGUGGAGAAGGGACAUGAGGAUCACCCAUGUGGAGA | – | – | 88.2 nM | 65.7 nM
AGAUUCAUGGCCCGUUCGGGCUCACAUGAGGAUCACCCAUGUGAGGAUAUGACGUACCUGACUCGUCAGAAGGCGCAUGCGAAU | – | – | 7.41 nM | 13.7 nM
AAUUUGCACGCAGGAUAUCGAUAUAAAAGCUGACGAGAAGGGCGGUACAUGAGGAUCACCCAUGUGAACGCCGGGUGGUCUCGU | – | – | 6.55 nM | 9.34 nM
GCAUGUUGGUAGGAUAUGCAGCGAAAACCGCGAGUAGAAGGAUUGACAUGAGGAUCACCCAUGUGAACCUAAGG | – | – | 27.1 nM | 59.2 nM
AUGCUUCACACAGGAUAUUACAUGAGGAUCACCCAUGUUGGGCGGUAGCUCGAAAGAGCUACCGGUAAGAAGGGUGUGAAGCAU | – | – | 30.4 nM | 59.2 nM
AGUCCAGAAGGAUAUACAUAGGUGAUAAAAAAAAAAAAACUACAUGAGGAUCACCCAUGUAGAAGGUCUGGACA | – | – | 61.9 nM | 40 nM
CAACUGCAUGUGAGGAUAUGCACCGGCCAAGCCGGGCAGAAGGCACAUGAGGAUCACCCAUGUCAUCCUAUUGC | – | – | 12.6 nM | 27.8 nM
AGGUGACAUGAGGAUCACCCAUGUCAGGAUAUAUACACCGCCGGCGUGAAGCCGGCGGAUAGAAGGGACAAAAU | – | – | 17.1 nM | 21.3 nM
GAUAGACAUGAGGAUCACCCAUGUGAGGAUAUGCGUACGUUGUCAGUAGGCGACGUGCGCAGAAGGCGCAAGUU | – | – | 77.1 nM | 46.5 nM
GGCUGCAAUUAUGAGGAUAUGUUCGGAUGAACAUGAGGAUCACCCAUGUGGCGAUAGCUAUCUGUGCAGAAGGUGUAGUGGUAGC | 213 nM | 61.8 nM | – | –
GCCAGUUAUGUAGGAUAUGCGCGGCGAGCCUGAGCAGAAGGACAUGAGGAUCACCCAUGUGUUGCGGUUUGAGUACUAAUCGCU | – | – | 31.5 nM | 171 nM
CCGGUUUAUGGAGGAUAUGGAGCCUUAUUGGCUCCAGAAGGCUAAUAACAUGAGGAUCACCCAUGUCGGCGGUCUAAUGACCGA | 33.1 nM | 20.6 nM | – | –
GGGUACAUCGGAGGAUAUCUUGUAAAUACAUGAGGAUCACCCAUGUCGAUGGAGACAUCGGAGAUUGAGAAGGCCGAUGUACCG | 8.03 nM | 5.36 nM | – | –
